MIC and Activity data for 12 compounds are collected here from ChEMBL document CHEMBL1145694, “In vitro evaluation of antifungal properties of 8.O.4'-neolignans” (1997).

In test [1] the test system is Trichophyton mentagrophytes. The experiment in a line: Antifungal activity against Trichophyton mentagrophytes ATCC 9972 after 15 days by agar dilution method. The format is functional. The conditions noted are these: ATCC 9972, 360 h. Summed up:
(§1)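 Dermatophytes were kept on Saboureaud dextrose agar slopes and subcultured every 15 days. Spore suspensions were set to 10⁶ CFU/mL, and 5 µL went into Saboureaud-chloramphenicol agar wells. Wells held twofold dilutions from DMSO stocks, final 0.10–250 µg/mL, DMSO ≤2%. Ketoconazole and amphotericin B were positive controls, with a drug-free blank. Incubation was at 30 °C for up to 15 days. MIC = lowest concentration with no visible growth.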
A general note: In agar dilution, organisms are placed on agar that contains the substance at set levels.

In the next test the test system is Aspergillus flavus. The experiment in a line: Antifungal activity against Aspergillus flavus ATCC 9170 up to 250 ug/mL by agar dilution method. The class given is functional, organism-based. Summed up:
(§2)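 Agar dilution in Saboureaud-chloramphenicol agar wells. Test agents from DMSO stocks were serially diluted twofold to final 0.10–250 µg/mL, with DMSO ≤2% final. Each well got 5 µL of yeast cell or spore suspension (spores at 10⁶ CFU/mL). Ketoconazole and amphotericin B served as positive controls, with a drug-free blank. Plates were held at 30 °C for 24, 48 or 72 h, set by control growth. MIC = lowest concentration with no visible growth.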

The next test has as its system Microsporum canis. Briefly: Antifungal activity against Microsporum canis C112 after 15 days by agar dilution method. The format is functional. The conditions noted are these: 360 h. Summed up:
as §1

The next test has as its system Saccharomyces cerevisiae. Briefly: Antifungal activity against Saccharomyces cerevisiae ATCC 9763 up to 250 ug/mL by agar dilution method. The format is functional, organism-based. Summed up: as §2
A further test concerns Candida albicans. Briefly: Antifungal activity against Candida albicans ATCC 10231 up to 250 ug/mL by agar dilution method. The class given is functional, organism-based. In a few lines:
as §2

Another test deals with Cryptococcus neoformans. The experiment in a line: Antifungal activity against Cryptococcus neoformans ATCC 32264 up to 250 ug/mL by agar dilution method. The format is functional, organism-based. Summed up: as §2
Another test deals with Nannizzia gypsea. Briefly: Antifungal activity against Microsporum gypseum C115 after 15 days by agar dilution method. The conditions noted are these: 360 h. The class given is functional. In a few lines: as §1
Another test concerns Trichophyton rubrum. The experiment in a line: Antifungal activity against Trichophyton rubrum C113 after 15 days by agar dilution method. The format is functional. The conditions noted are these: 360 h. Summed up: as §1
The test system of another test is Aspergillus niger. The experiment in a line: Antifungal activity against Aspergillus niger ATCC 9029 up to 250 ug/mL by agar dilution method. The format is functional, organism-based. In a few lines:
as §2

In a further test the test system is Epidermophyton floccosum. The experiment in a line: Antifungal activity against Epidermophyton floccosum C114 after 15 days by agar dilution method. The format is functional. The following applies: 360 h. In a few lines:
as §1

The test system of another test is Aspergillus fumigatus. The experiment in a line: Antifungal activity against Aspergillus fumigatus ATCC 26934 up to 250 ug/mL by agar dilution method. The format is functional, organism-based. In a few lines: as §2

≈ marks a conversion by molar mass, not a printed value. Calls of active or inactive are those of the source. The calls are words filed in the database; no cut-off is given here.

By MIC is commonly meant the lowest concentration that inhibits growth of the organism. A high value points to weaker potency. In the case of `C=CCc1ccc(OC(C)C(=O)c2ccc(OC)c(OC)c2)c(OC)c1` (racemic), the MIC in test [1] is greater than 250 µg/mL; in the test on Microsporum canis, 250 µg/mL (≈ 701 µM); in the test on Nannizzia gypsea it was 250 µg/mL (≈ 701 µM); with Trichophyton rubrum it was 250 µg/mL (≈ 701 µM); against Epidermophyton floccosum, 250 µg/mL (≈ 701 µM). The result with Aspergillus flavus, with Saccharomyces cerevisiae, in the test with Candida albicans, in the test on Cryptococcus neoformans, with Aspergillus niger and with Aspergillus fumigatus was inactive.
On to `C/C=C/c1ccc(O[C@@H](C)[C@@H](O)c2ccc(OC)c(OC)c2)c(OC)c1` (racemic) [VIROLIN], for which the MIC is greater than 250 µg/mL in [1]; 50 µg/mL (≈ 139 µM) against Microsporum canis; greater than 250 µg/mL in the test with Nannizzia gypsea; greater than 250 µg/mL with Trichophyton rubrum; 100 µg/mL (≈ 279 µM) against Epidermophyton floccosum. Also, the result with Aspergillus flavus, in the test with Saccharomyces cerevisiae, with Candida albicans, in the test with Cryptococcus neoformans, in the test on Aspergillus niger and in the test on Aspergillus fumigatus was inactive.
Take `C/C=C/c1ccc(O[C@H](C)[C@@H](O)c2cc(OC)c(OC)c(OC)c2)c(OC)c1` (racemic): the MIC stood at 80 µg/mL (≈ 206 µM) in test [1]; 60 µg/mL (≈ 154 µM) in the test with Microsporum canis; 60 µg/mL (≈ 154 µM) in the test on Nannizzia gypsea; 50 µg/mL (≈ 129 µM) against Trichophyton rubrum; 25 µg/mL (≈ 64.4 µM) with Epidermophyton floccosum. The result in the test with Aspergillus flavus, with Saccharomyces cerevisiae, in the test on Candida albicans, in the test on Cryptococcus neoformans, in the test with Aspergillus niger and in the test with Aspergillus fumigatus was inactive.
For `C=CCc1cc(OC)c(O[C@H](C)[C@@H](O)c2cc(OC)c(OC)c(OC)c2)c(OC)c1` (racemic) [RHAPHIDECURSINOL B], the MIC is 50 µg/mL (≈ 119 µM) in test [1]; 50 µg/mL (≈ 119 µM) in the test on Microsporum canis; 150 µg/mL (≈ 358 µM) against Nannizzia gypsea; 25 µg/mL (≈ 59.7 µM) with Trichophyton rubrum; 50 µg/mL (≈ 119 µM) with Epidermophyton floccosum. In addition, the result in the test with Aspergillus flavus, in the test on Saccharomyces cerevisiae, in the test on Candida albicans, with Cryptococcus neoformans, in the test with Aspergillus niger and in the test with Aspergillus fumigatus was inactive.
For `C/C=C/c1ccc(OC(C)C(=O)c2cc(OC)c(OC)c(OC)c2)c(OC)c1` (racemic), the MIC (in [1]; against Microsporum canis; against Nannizzia gypsea; against Trichophyton rubrum; with Epidermophyton floccosum) was greater than 250 µg/mL in each case. In addition, the outcome with Aspergillus flavus, in the test on Saccharomyces cerevisiae, with Candida albicans, in the test on Cryptococcus neoformans, in the test on Aspergillus niger and with Aspergillus fumigatus was inactive.
As for `C=CCc1cc(OC)c(OC(C)C(=O)c2ccc(OC)c(OC)c2)c(OC)c1` (racemic), the MIC was greater than 250 µg/mL in [1]; 250 µg/mL (≈ 647 µM) in the test on Microsporum canis; greater than 250 µg/mL in the test with Nannizzia gypsea; greater than 250 µg/mL against Trichophyton rubrum; greater than 250 µg/mL with Epidermophyton floccosum. Moreover, the outcome in the test with Aspergillus flavus, in the test with Saccharomyces cerevisiae, in the test with Candida albicans, in the test with Cryptococcus neoformans, with Aspergillus niger and in the test on Aspergillus fumigatus was inactive.
As for `C=CCc1ccc(O[C@@H](C)[C@@H](O)c2ccc(OC)c(OC)c2)c(OC)c1` (racemic), the MIC came to 40 µg/mL (≈ 112 µM) in [1]; 20 µg/mL (≈ 55.8 µM) with Microsporum canis; 60 µg/mL (≈ 167 µM) in the test on Nannizzia gypsea; 20 µg/mL (≈ 55.8 µM) in the test with Trichophyton rubrum; 25 µg/mL (≈ 69.7 µM) in the test on Epidermophyton floccosum. Also, the outcome in the test with Aspergillus flavus, with Saccharomyces cerevisiae, in the test with Candida albicans, in the test on Cryptococcus neoformans, in the test on Aspergillus niger and in the test on Aspergillus fumigatus was inactive.
In the case of `C=CCc1cc(OC)c(O[C@H](C)[C@@H](O)c2ccc(OC)c(OC)c2)c(OC)c1` (racemic), the MIC was 150 µg/mL (≈ 386 µM) in test [1]; 150 µg/mL (≈ 386 µM) against Microsporum canis; 50 µg/mL (≈ 129 µM) with Nannizzia gypsea; 80 µg/mL (≈ 206 µM) against Trichophyton rubrum; 40 µg/mL (≈ 103 µM) with Epidermophyton floccosum. Further, the result in the test with Aspergillus flavus, in the test on Saccharomyces cerevisiae, in the test with Candida albicans, in the test on Cryptococcus neoformans, in the test on Aspergillus niger and in the test on Aspergillus fumigatus was inactive.
On to `C=CCc1cc(OC)c(O[C@@H](C)[C@@H](O)c2cc(OC)c(OC)c(OC)c2)c(OC)c1` (racemic), for which the minimum inhibitory concentration (MIC) in test [1] came out at 50 µg/mL (≈ 119 µM); in the test with Microsporum canis it was 60 µg/mL (≈ 143 µM); against Nannizzia gypsea, 80 µg/mL (≈ 191 µM); in the test with Trichophyton rubrum, 25 µg/mL (≈ 59.7 µM); against Epidermophyton floccosum, 60 µg/mL (≈ 143 µM). Besides, the result with Aspergillus flavus, in the test on Saccharomyces cerevisiae, with Candida albicans, in the test with Cryptococcus neoformans, in the test on Aspergillus niger and with Aspergillus fumigatus was inactive.
For `C/C=C/c1ccc(O[C@H](C)[C@@H](O)c2ccc(OC)c(OC)c2)c(OC)c1` (racemic), the MIC in [1] worked out at 150 µg/mL (≈ 418 µM); with Microsporum canis, 50 µg/mL (≈ 139 µM); in the test with Nannizzia gypsea, 50 µg/mL (≈ 139 µM); with Trichophyton rubrum, 20 µg/mL (≈ 55.8 µM); in the test on Epidermophyton floccosum, 70 µg/mL (≈ 195 µM). Moreover, the result in the test on Aspergillus flavus, in the test on Saccharomyces cerevisiae, in the test with Candida albicans, in the test on Cryptococcus neoformans, in the test with Aspergillus niger and with Aspergillus fumigatus was inactive.
As for `C/C=C/c1ccc(O[C@@H](C)[C@@H](O)c2cc(OC)c(OC)c(OC)c2)c(OC)c1` (racemic), the MIC in [1] is greater than 250 µg/mL; in the test with Microsporum canis, greater than 250 µg/mL; against Nannizzia gypsea it was greater than 250 µg/mL; in the test with Trichophyton rubrum, 125 µg/mL (≈ 322 µM); with Epidermophyton floccosum, 50 µg/mL (≈ 129 µM). The result in the test on Aspergillus flavus, in the test on Saccharomyces cerevisiae, with Candida albicans, with Cryptococcus neoformans, in the test with Aspergillus niger and in the test with Aspergillus fumigatus was inactive.
For `C=CCc1cc(OC)c(OC(C)C(=O)c2ccc3c(c2)OCO3)c(OC)c1` (racemic), the minimum inhibitory concentration (MIC) is greater than 250 µg/mL in test [1]; greater than 250 µg/mL in the test with Microsporum canis; 250 µg/mL (≈ 675 µM) in the test on Nannizzia gypsea; greater than 250 µg/mL against Trichophyton rubrum; greater than 250 µg/mL against Epidermophyton floccosum. The outcome with Aspergillus flavus, with Saccharomyces cerevisiae, in the test with Candida albicans, with Cryptococcus neoformans, in the test with Aspergillus niger and in the test with Aspergillus fumigatus was inactive.
